UPR XBP1 act = adaptive UPR (XBP1) activation; activation, % at 20 µM; AID 463104; CHO-XBP1 luciferase reporter, IRE1-XBP1 UPR activation, luminescence; percent of tunicamycin response, DMSO as zero; actives 0.33% (n = 330,000);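 active = versus positive control, 20 µM dose yields 30% or more activation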
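Assay system: IRE1-XBP1 luciferase reporter CHO line. Input: 1000 cells/well. Buffer or medium: F12 with 10% serum. Doses: 20 µM, 1% DMSO. Times: overnight seeding at 37 °C, 6 h compound treatment at 37 °C. Technique: Steady-Glo luciferase glow luminescence, 10 min after reagent addition.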
CHOP inhibitor = inhibitors of CHOP induction in ER stress response; CHO-K1 CHOP-promoter luciferase, tunicamycin-induced, 15-18 h; AID 2732; inhibition, % at 10 µM; actives 3.8% (n = 220,000);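 active = compounds that reduced the stress-induced luciferase reporter signal by more than about 70% of percent inhibition, limit read from the data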
T cruzi repl = blocks replication of Trypanosoma cruzi. T. cruzi beta-gal in NIH3T3, luminescence, 90 h. AID 1885. actives 1.4% (n = 300,000). inhibition, % (concentration not given with the values);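 active = mean inhibition across valid replicates above about 55%, limit read from the data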;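 note: signal also drops with host cell toxicity which is not excluded here; higher percent means less beta-gal luminescence so fewer parasites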
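System: Mouse NIH/3T3 fibroblasts infected with β-gal-expressing T. cruzi Tulahuen C4 | Quantity: NIH/3T3 cells, 5,000 per well | Reagent: 5000 reporter trypomastigotes per well | Dosing: Compound pinned at 50 nL/well, DMSO | Schedule: 3 h host attachment, then at least 90 h co-culture | Detection: GalScreen luminescence, 60 min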
UPR CHOP act = activators of apoptotic arm of unfolded protein response (CHOP); activation, % at 10 µM; CHO-CHOP luciferase reporter, UPR activation, luminescence; percent of tunicamycin response over DMSO baseline; actives 0.34% (n = 330,000);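 active = at 10 µM dose, activation of 40% or more, normalized to positive control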
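measured by = luciferase luminescence | assay system = CHO-CHOP cells, stable luciferase reporter of PERK-eIF2a-CHOP signalling | amount = 500 reporter cells seeded per well | timing = 6 h compound exposure at 37 °C after overnight seeding | controls = positive tunicamycin 10 µg/mL, negative DMSO alone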
L major viab = reduces viability of Leishmania major promastigotes; actives 9% (n = 200,000); AID 1063; inhibition, % at 10 µM; resazurin fluorescence viability; in the data active = inhibition above about 50%;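 note: promastigotes grown with compound for 44 hours at 28 °C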
Dynein transport = dynein cargo transport inhibition | 3617.4 mouse cells, GR-EGFP nuclear translocation imaging; test concentration mostly 20 µM; stimulated with dexamethasone, 1 µM; active compounds read low | z-score, hits read low | actives 0.47% (n = 220,000) | AID 1381;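 active = plate z-score of nuclear minus cytoplasmic receptor signal below a set negative limit, without overly bright fluorescence or cell loss, cut at about -3.5 in these data, passing the limit was not always enough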;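 note: z-score of nuclear minus cytoplasmic ring GR-EGFP intensity difference per well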
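Also added: dexamethasone, 1.0 µM final. Medium: tet-free, stripped-serum medium. Detection: fixed, Hoechst-stained cells imaged at 10x for EGFP. Read-out: nuclear-to-cytoplasmic GR-EGFP distribution per well. Times: induction 48 h, compound 1 h, agonist 30 min.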
Of the large screens only hits and unclear results are named; the others gave an inactive call; ! = not active in a repeat. Many of the other results were omitted from the sample, so hits are more common in it than they were.

COc1ccc(S(=O)(=O)N2CN(Cc3ccco3)c3nc4ccccc4nc32)cc1	none
CCOC(=O)c1c(NC(=O)COC(=O)Cc2ccccc2[N+](=O)[O-])sc(C(=O)N(C)C)c1C	none (no result: CHOP inhibitor, L major viab, Dynein transport)
N#Cc1c(N)n(Cc2ccccc2)c(=O)c2cc([N+](=O)[O-])ccc12	T cruzi repl 57 (no result: CHOP inhibitor, L major viab, Dynein transport)
Cc1cc(C(=O)O)cc(S(=O)(=O)Nc2ccccc2C(=O)NC2CC2)c1C	none (no result: CHOP inhibitor, T cruzi repl, L major viab, Dynein transport)
COc1ccc(Cc2[nH]n3c(=O)cc(C)nc3c2-c2ccccc2)cc1	none
COc1ccc(S(=O)(=O)N2CCC(c3cc(-c4cccc5ccccc45)n[nH]3)CC2)cc1	CHOP inhibitor 84
Nc1nc(NCCCN2CCOCC2)nc(Nc2ccc(F)cc2)c1[N+](=O)[O-]	L major viab 52
CCCNC(=O)c1ccc(N2CCC3(CC2)CC(c2cccc(Br)c2)=NO3)c(NC(=O)c2ccccc2)c1	T cruzi repl 57 (no result: CHOP inhibitor, L major viab, Dynein transport)
COc1ccc(CCNc2nc(-c3ccncc3)cs2)cc1OC	none (no result: L major viab)
CN1CCN(c2ccc(Cl)cc2NS(=O)(=O)c2ccccc2Cl)CC1	L major viab 99.5
CC1CCC(C(C)C)C2=C1C(C#N)(C#N)C(C#N)(C#N)C(c1ccccc1)N2 (stereo unspecified)	L major viab 99.7
COc1ccc(NS(=O)(=O)c2ccc(F)c(F)c2F)cc1S(=O)(=O)N1CCOCC1	none (no result: CHOP inhibitor, T cruzi repl, L major viab, Dynein transport)
Cc1nnc(N/N=C/c2cc([N+](=O)[O-])c(N3CCC(C)CC3)cc2N2CCC(C)CC2)n1N	L major viab 100
COC(=O)[C@H](Cc1ccccc1)NC(=O)Cn1ccc(NC(=O)OCc2ccccc2)nc1=O	none (no result: CHOP inhibitor, T cruzi repl, L major viab, Dynein transport)
CCOC(=O)c1sc(NC(=O)CSc2nnnn2-c2ccc(C)c(C)c2)nc1C	CHOP inhibitor 93
N#Cc1cc2c(nc1Cl)CCCC2	L major viab 73.5
Cc1ccc(S(=O)(=O)C(NC(=O)c2ccccc2)=C(Cl)Cl)cc1	L major viab 62 (no result: CHOP inhibitor)
CCOc1ccc(C2/C(=C(/O)c3ccc(S(=O)(=O)N4CCCCC4)cc3)C(=O)C(=O)N2CCCOC)cc1OC (stereo unspecified)	T cruzi repl inconclusive (no result: CHOP inhibitor, L major viab, Dynein transport)
CC1=C(C(=O)Nc2ccccc2)C(c2ccncc2)C(C#N)=C(SCC(=O)NC2CC2)N1 (stereo unspecified)	L major viab 73
Cc1ccc(S(=O)(=O)N2CCC3(CC2)OCCO3)s1	none (no result: CHOP inhibitor, L major viab, Dynein transport)
CCOC(=O)c1sc(NC(=O)c2ccc(CC)s2)nc1C	CHOP inhibitor 71
CC(=O)Nc1ccc(-c2csc(NCc3ccccc3)n2)cc1	L major viab 60
Cc1cccc(NC(=O)c2c(O)c3cccc4c3n(c2=O)CCC4)n1	none (no result: UPR XBP1 act, T cruzi repl, UPR CHOP act)
C/C(=N\N=C(/N)c1nonc1N)c1ccc2c(c1)OCO2	none (no result: L major viab)
Cc1ccc(C)c(N2CCN(C(=S)NC3CCCCC3)CC2)c1	CHOP inhibitor 79, L major viab 58
Cc1ccc(C(C)C)c(OCCNCCc2ccccc2)c1	none (no result: CHOP inhibitor, L major viab, Dynein transport)
COc1ccc(/C=N/OCC(=O)N=Nc2c(O)[nH]c3ccc(Br)cc23)cc1OC	L major viab 63
CCc1ccc2[nH]c(=O)c(CN(Cc3ccccc3)Cc3nnnn3Cc3ccco3)cc2c1	CHOP inhibitor 73.4
CS(=O)(=O)c1ccc(Cl)c(NC(=O)CN2C(=O)C3CCCCC3C2=O)c1 (stereo unspecified)	none (no result: CHOP inhibitor, L major viab, Dynein transport)
COc1ccc(C(=O)/C=C/c2ccc(OC3CSC3)cc2)cc1OC	none
O=C(CCc1nc2ccccc2c(=O)[nH]1)NNC(=O)c1ccc(F)cc1	none (no result: CHOP inhibitor, T cruzi repl, L major viab, Dynein transport)
COc1ccc(N/N=C/c2c(C(=O)O)ccc3ccccc23)cc1	CHOP inhibitor 96 (no result: L major viab)
O=C(COC(=O)COc1ccc(Br)cc1)NCc1ccccc1	none (no result: CHOP inhibitor, T cruzi repl, L major viab, Dynein transport)
COc1ccc(Nc2c3c(nc4ccccc24)CCCC3)cc1OC	L major viab 88
COc1ccc2o/c(=N\O)c(C(=O)Nc3ccc(C)cc3)cc2c1	L major viab 50 (no result: UPR XBP1 act, UPR CHOP act)
Cc1cccc2c1N(CCCOc1ccccc1)C(=O)C2=O	none
COC(=O)c1[nH]c2ccc(C)cc2c1NC(=O)CN1CCCc2ccccc21	T cruzi repl 85
CCN(C(=O)c1ccco1)c1nnc(-c2cccnc2)s1	none (no result: CHOP inhibitor, L major viab, Dynein transport)
CC(C)=CCC/C(C)=C/CNC(=O)C[C@H]1C[C@H](C(=O)N(C(C)C)C(C)C)[C@@]2(C)c3[nH]c4ccc(Cl)cc4c3CCN2C1=O	none (no result: CHOP inhibitor, T cruzi repl, L major viab, Dynein transport)
CC(C)c1nc(N2CCOCC2)c(C#N)c2c1CCC2	CHOP inhibitor 72
COc1cc2c(cc1OC)C(c1ccc(Br)cc1)NCC2 (stereo unspecified)	T cruzi repl 57 (no result: CHOP inhibitor, L major viab, Dynein transport)
Fc1ccc(Nc2c(-c3ccco3)nc3ccccn23)cc1	L major viab 66.5
O=C(Nc1cccc(S(=O)(=O)N2CCOCC2)c1)c1ccc2c(=O)n3c(nc2c1)CCCCC3	none
CCCOC(=O)c1ccc(Oc2c(-c3ccc(OC)cc3O)n[nH]c2C)cc1	CHOP inhibitor 91
CSc1nccc(NC(=O)c2cccc(Br)c2)n1	none (no result: CHOP inhibitor, L major viab, Dynein transport)
O=C1CC(c2cccc([N+](=O)[O-])c2)c2ccc3ccccc3c2N1 (stereo unspecified)	none
CC(=O)O[C@H]1[C@H](O)[C@H](Oc2c(O)c(C)c3c4c2[C@@H](C)CC[C@@H]4[C@@H](C)C[C@H]3C=C(C)C)O[C@@H](C)[C@H]1O	none (no result: CHOP inhibitor, T cruzi repl, L major viab, Dynein transport)
CC1(C(=O)OCC(=O)Nc2nnc(-c3ccccc3)o2)CC1(Cl)Cl (stereo unspecified)	none (no result: CHOP inhibitor, L major viab, Dynein transport)
Cc1ccc(-n2ncc3c2CC(C)(C)CC3NC(=O)c2c(C)noc2C)cc1 (stereo unspecified)	none (no result: CHOP inhibitor, L major viab, Dynein transport)
OCCC1CN(Cc2c(F)cccc2Cl)CCN1C1CCCCC1 (stereo unspecified)	L major viab 52.8
CCN(CC)CCNC(=S)Nc1ccc2nc(N3CCOCC3)cc(C)c2c1	none (no result: CHOP inhibitor, L major viab, Dynein transport)
Cc1cccc(NS(=O)(=O)c2ccc(C(=O)NCC(c3ccco3)N(C)C)cc2)c1C (stereo unspecified)	none (no result: CHOP inhibitor, L major viab, Dynein transport)
Cc1ccc2[nH]c3c(N4CCN(Cc5ccc6c(c5)OCO6)CC4)ncnc3c2c1	L major viab 62 (no result: UPR XBP1 act, T cruzi repl, UPR CHOP act)
N#C/C(=C\c1cccn1-c1ccccc1)C(=O)NC1CCCCC1	none
COc1cccc(-c2nc(NCc3ccco3)c3ccccc3n2)c1O	none (no result: CHOP inhibitor)
OCCNc1nc(-c2cccnc2)nc2ccccc12	none
O=c1c2ccccc2[nH]c(=S)n1CCCN1CCN(c2ccccc2)CC1	T cruzi repl 58 (no result: CHOP inhibitor, L major viab, Dynein transport)
Cc1ccccc1NC(=O)NCc1ccccn1	none (no result: CHOP inhibitor, T cruzi repl, L major viab, Dynein transport)

Assay outcomes (PubChem BioAssay)
